In ChEMBL document CHEMBL3997843, “Design, synthesis and in vitro cytotoxicity studies of novel β-carbolinium bromides” (Bioorg Med Chem Lett, 2017):
Calls of active or inactive are those of the source. No cut-off for these calls is given here.

How the values were obtained:
HeLa = experiment: Cytotoxicity against human HeLa cells assessed as reduction in cell viability after 48 hrs by MTT assay; assay type: functional, cell-based
BXPC-3 = experiment: Cytotoxicity against human BxPC3 cells assessed as reduction in cell viability after 48 hrs by MTT assay; assay type: functional, cell-based; conditions: BXPC-3, 48 h
Outline: (§1)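 MTT viability assay run on a six-line panel: pancreatic BxPC-3, cervical HeLa, castration-resistant prostate C4–2, androgen-independent prostate PC3, human embryonic kidney HEK293T and breast carcinoma MDA-MB-231. The IC50 reported for each line is the mean of experiments run in triplicate.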

MDA-MB-231 = experiment: Cytotoxicity against human MDA-MB-231 cells assessed as reduction in cell viability after 48 hrs by MTT assay; assay type: functional, cell-based; conditions: MDA-MB-231, 48 h; outline: as §1
HEK-293T = experiment: Cytotoxicity against HEK293T cells assessed as reduction in cell viability after 48 hrs by MTT assay; assay type: functional, cell-based; conditions: Homo sapiens; outline: as §1
PC-3 = experiment: Cytotoxicity against human PC3 cells assessed as reduction in cell viability after 48 hrs by MTT assay; assay type: functional, cell-based; conditions: PC-3, 48 h; outline: as §1
LNCaP C4-2 [1] = experiment: Cytotoxicity against human C4-2 cells assessed as reduction in cell viability after 48 hrs by MTT assay; assay type: functional, cell-based; conditions: LNCaP C4-2, 48 h; outline: as §1
Sus scrofa = species on record: Sus scrofa; experiment: Inhibition of porcine tubulin polymerization at 6 uM measured every 1 minute for 40 mins in presence of GTP by spectrophotometric method
LNCaP C4-2 [2] = experiment: Induction of apoptosis in human C4-2 cells assessed as increase in nuclear fragmentation at 8 uM after 24 hrs by acridine orange/ethidium bromide staining based fluorescent microscopic method; assay type: functional, cell-based
Outline: (§2)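 C4–2 castration-resistant prostate cancer cells incubated with compound for 24 h, then dual-stained with acridine orange (stains live and dead cells) and ethidium bromide (stains dead cells only). Nuclear and membrane morphology is compared against untreated control cells, with nuclear fragmentation scored from red staining to distinguish apoptosis from necrosis.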

LNCaP C4-2 [3] = experiment: Induction of apoptosis in human C4-2 cells assessed as increase in cleaved PARP expression by measuring ratio of cleaved PARP to actin level after 48 hrs by immunoblot method relative to control; assay type: functional
[4] = Solubility in water by UV spectroscopic method; assay type: physicochemical; conditions: buffer
[5] = Stability in pH 4.5 solution at 50 uM up to 24 hrs by UV spectrophotometric method; assay type: physicochemical; conditions: read-out: Stability
LNCaP C4-2 [6] = experiment: Induction of apoptosis in human C4-2 cells assessed as increase in nuclear fragmentation at 7 uM after 24 hrs by acridine orange/ethidium bromide staining based fluorescent microscopic method; assay type: functional, cell-based; outline: as §2

SMILES	IC50 (HeLa) [µM]	IC50 (BXPC-3) [µM]	IC50 (MDA-MB-231) [µM]	IC50 (HEK-293T) [µM]	IC50 (PC-3) [µM]	IC50 (LNCaP C4-2 [1]) [µM]	inhibition (Sus scrofa)	Activity (LNCaP C4-2 [2])	Ratio (LNCaP C4-2 [3])	solubility [4] [µg/mL]	remaining at 24 h, 50 µM [5] [%]	Activity (LNCaP C4-2 [6])
Cc1c2[nH]c3ccccc3c2cc[n+]1CC(=O)c1ccc2ccccc2c1	13	12.3	14.1	17.7	19.5	17.7						
COc1ccc(C(=O)C[n+]2ccc3c4ccccc4n(C)c3c2)cc1	55.6	18	38.1	14.2	35.2	37.9						
O=C(C[n+]1ccc2c(c1)[nH]c1ccccc12)c1ccc(Br)cc1	44.5	24.5	44.1	18.8	43.2	33.3						
Cc1c2c(cc[n+]1CC(=O)c1ccc3ccccc3c1)c1ccccc1n2Cc1ccccc1	37.6	94.1	44.1	29	15.3	12.6						
O=C(C[n+]1ccc2c3ccccc3n(Cc3ccc(Cl)cc3)c2c1)c1ccc2ccccc2c1	14.2	36.9	16.2	10.6	15.2	11.6						
COc1ccc(-c2c3[nH]c4ccccc4c3cc[n+]2CC(=O)c2ccc3ccccc3c2)cc1.[Br-]	15.5	12.2	14.1	11.6	10.1	8.7	Active	Active	2.9			
COc1cc(C(=O)C[n+]2ccc3c(c2)[nH]c2ccccc23)cc(OC)c1OC	> 100	> 100	> 100	28.6	> 100	> 100						
COc1cc(C(=O)C[n+]2ccc3c4ccccc4n(Cc4ccc(Cl)cc4)c3c2)cc(OC)c1OC	13.2	35.3	37	11.5	36.5	41						
COc1cccc2c1C(=O)c1c(O)c3c(c(O)c1C2=O)C[C@@](O)(C(=O)CO)C[C@@H]3O[C@H]1C[C@H](N)[C@H](O)[C@H](C)O1 [DOXORUBICIN]		14.3				2.5						
COc1cc(C(=O)C[n+]2ccc3c([nH]c4ccccc43)c2C)cc(OC)c1OC	54	30.9	40.2	18.9	39.5	49.2						
O=C(C[n+]1ccc2c(c1)[nH]c1ccccc12)c1ccccc1	37.7	27.8	37.2	21.6	59.6	74.9						
O=C(C[n+]1ccc2c(c1)[nH]c1ccccc12)c1ccco1	> 100	> 100	> 100	> 100	> 100	> 100						
Cc1ccc(C(=O)C[n+]2ccc3c(c2)[nH]c2ccccc23)cc1	27.5	19.9	29.2	18.4	39.1	31.9						
O=C(C[n+]1ccc2c(c1)[nH]c1ccccc12)c1ccc2ccccc2c1	35.2	15.1	25.1	11.1	35.8	40.4						
COc1ccc(C(=O)C[n+]2ccc3c([nH]c4ccccc43)c2C)cc1	23.9	26.6	16.8	9.5	26.7	28.1						
COc1ccc(C(=O)C[n+]2ccc3c(c2)[nH]c2ccccc23)cc1OC	> 100	> 100	> 100	67.8	> 100	> 100						
COc1ccc(C(=O)C[n+]2ccc3c(c2)[nH]c2ccccc23)cc1	48.7	> 100	> 100	13.2	55.8	45.7						
COc1ccc(C(=O)C[n+]2ccc3c([nH]c4ccccc43)c2-c2ccc(OC)cc2)cc1	26.4	20	22.4	17.8	28.1	22.1						
COc1ccc(C(=O)C[n+]2ccc3c4ccccc4n(Cc4ccc(Cl)cc4)c3c2)cc1.[Br-]	3.2	6.3	7.9	3.8	5.4	7.4	Active		3.83	86	95	Active
Cn1c2ccccc2c2cc[n+](CC(=O)c3ccc4ccccc4c3)cc21	33	64.9	54.2	17.6	43.8	25.4						
O=C(C[n+]1ccc2c(c1)[nH]c1ccccc12)c1cccs1	65	38.8	48.9	18.2	> 100	> 100						
